Laboratory results taken from ChEMBL document CHEMBL4334451, “Natural Alkaloid Berberine Activity against Pseudomonas aeruginosa MexXY-Mediated Aminoglycoside Resistance: In Silico and in Vitro Studies” (J Nat Prod, 2019).
Calls of active or inactive are those of the source. No cut-off for these calls is given here.

Tests used:
Assay type in all cases: protein-complex assay
[1] = target: T1, MexXY/OprM (Pseudomonas aeruginosa (strain ATCC 15692 / DSM 22644 / CIP 104116 / JCM14847 / LMG 12228 / 1C / PRS 101 / PAO1)) (UniProt Q51487+Q9ZNG9+Q9ZNG8); assay: Inhibition of MexXY/OPRM in Pseudomonas aeruginosa AR48 assessed as reduction in bacterial resistance to tobramycin by measuring tobramycin MIC at 80 ug/ml incubated for 24 to 48 hrs by broth microdilution method (reference value: 32 ug/ml)
[2] = target: T1, MexXY/OprM (Pseudomonas aeruginosa (strain ATCC 15692 / DSM 22644 / CIP 104116 / JCM14847 / LMG 12228 / 1C / PRS 101 / PAO1)); assay: Inhibition of MexXY/OPRM in Pseudomonas aeruginosa C70 assessed as reduction in bacterial resistance to tobramycin by measuring fold reduction in tobramycin MIC at 80 ug/ml incubated for 24 to 48 hrs by broth microdilution method
[3] = target: T1, MexXY/OprM (Pseudomonas aeruginosa (strain ATCC 15692 / DSM 22644 / CIP 104116 / JCM14847 / LMG 12228 / 1C / PRS 101 / PAO1)); assay: Inhibition of MexXY/OPRM in Pseudomonas aeruginosa C89 assessed as reduction in bacterial resistance to tobramycin by measuring fold reduction in tobramycin MIC at 80 ug/ml incubated for 24 to 48 hrs by broth microdilution method
Procedure, shortened: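 Tobramycin MIC by CLSI broth microdilution at 37°C, read at 24 and 48 h, with and without a fixed berberine concentration selected from checkerboard assays. Berberine stock was in 50% DMSO/50% methanol, final DMSO about 1%. A 2-fold decrease in tobramycin MIC was scored as synergy.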

[4] = target: T1, MexXY/OprM (Pseudomonas aeruginosa (strain ATCC 15692 / DSM 22644 / CIP 104116 / JCM14847 / LMG 12228 / 1C / PRS 101 / PAO1)); assay: Inhibition of MexXY/OPRM in Pseudomonas aeruginosa C9 assessed as reduction in bacterial resistance to tobramycin by measuring tobramycin MIC at 80 ug/ml incubated for 24 to 48 hrs by broth microdilution method (reference value: 2 ug/ml)
Procedure, shortened: (§1)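 Broth microdilution per CLSI, with P. aeruginosa ATCC 27853 as reference strain, in 2-fold dilution series. Plates were incubated at 37°C and read for visible growth at 24 and 48 h. Berberine stock was in 50% DMSO/50% methanol, with final DMSO kept near 1%. Berberine was tested at 10–320 µg/ml, alone or at a fixed level with serial tobramycin.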

[5] = target: T1, MexXY/OprM (Pseudomonas aeruginosa (strain ATCC 15692 / DSM 22644 / CIP 104116 / JCM14847 / LMG 12228 / 1C / PRS 101 / PAO1)); assay: Inhibition of MexXY/OPRM in Pseudomonas aeruginosa C51 assessed as bacterial growth up to 320 ug/ml incubated for 24 to 48 hrs by broth microdilution method
Procedure, shortened: (§2)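 Broth microdilution following CLSI guidelines, with P. aeruginosa ATCC 27853 as reference strain. Berberine was tested at 2-fold concentrations from 10 to 320 µg/ml, dissolved in 50% DMSO/50% methanol, with the top concentration set to keep final DMSO close to 1%. Plates were incubated at 37°C and read for visible growth at 24 and 48 h.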

[6] = target: T1, MexXY/OprM (Pseudomonas aeruginosa (strain ATCC 15692 / DSM 22644 / CIP 104116 / JCM14847 / LMG 12228 / 1C / PRS 101 / PAO1)); assay: Inhibition of MexXY/OPRM in Pseudomonas aeruginosa C15 assessed as reduction in bacterial resistance to tobramycin by measuring tobramycin MIC at 80 ug/ml incubated for 24 to 48 hrs by broth microdilution method (reference value: 8 ug/ml)
[7] = target: T1, MexXY/OprM (Pseudomonas aeruginosa (strain ATCC 15692 / DSM 22644 / CIP 104116 / JCM14847 / LMG 12228 / 1C / PRS 101 / PAO1)); assay: Inhibition of MexXY/OPRM in Pseudomonas aeruginosa C25 assessed as bacterial growth up to 320 ug/ml incubated for 24 to 48 hrs by broth microdilution method; procedure, shortened: as §2
[8] = target: T1, MexXY/OprM (Pseudomonas aeruginosa (strain ATCC 15692 / DSM 22644 / CIP 104116 / JCM14847 / LMG 12228 / 1C / PRS 101 / PAO1)); assay: Inhibition of MexXY/OPRM in Pseudomonas aeruginosa C15 assessed as bacterial growth up to 320 ug/ml incubated for 24 to 48 hrs by broth microdilution method; procedure, shortened: as §2
[9] = target: T1, MexXY/OprM (Pseudomonas aeruginosa (strain ATCC 15692 / DSM 22644 / CIP 104116 / JCM14847 / LMG 12228 / 1C / PRS 101 / PAO1)); assay: Inhibition of MexXY/OPRM in Pseudomonas aeruginosa C83 assessed as bacterial growth up to 320 ug/ml incubated for 24 to 48 hrs by broth microdilution method; procedure, shortened: as §2
[10] = target: T1, MexXY/OprM (Pseudomonas aeruginosa (strain ATCC 15692 / DSM 22644 / CIP 104116 / JCM14847 / LMG 12228 / 1C / PRS 101 / PAO1)); assay: Inhibition of MexXY/OPRM in Pseudomonas aeruginosa C83 assessed as reduction in bacterial resistance to tobramycin by measuring tobramycin MIC at 80 ug/ml incubated for 24 to 48 hrs by broth microdilution method (reference value: 128 ug/ml)
[11] = target: T1, MexXY/OprM (Pseudomonas aeruginosa (strain ATCC 15692 / DSM 22644 / CIP 104116 / JCM14847 / LMG 12228 / 1C / PRS 101 / PAO1)); assay: Inhibition of MexXY/OPRM in Pseudomonas aeruginosa C59 assessed as bacterial growth up to 320 ug/ml incubated for 24 to 48 hrs by broth microdilution method; procedure, shortened: as §2
[12] = target: T1, MexXY/OprM (Pseudomonas aeruginosa (strain ATCC 15692 / DSM 22644 / CIP 104116 / JCM14847 / LMG 12228 / 1C / PRS 101 / PAO1)); assay: Inhibition of MexXY/OPRM in Pseudomonas aeruginosa C60 assessed as reduction in bacterial resistance to tobramycin by measuring tobramycin MIC at 80 ug/ml incubated for 24 to 48 hrs by broth microdilution method (reference value: >128 ug/ml)
[13] = target: T1, MexXY/OprM (Pseudomonas aeruginosa (strain ATCC 15692 / DSM 22644 / CIP 104116 / JCM14847 / LMG 12228 / 1C / PRS 101 / PAO1)); assay: Inhibition of MexXY/OPRM in Pseudomonas aeruginosa C60 assessed as reduction in bacterial resistance to tobramycin by measuring fold reduction in tobramycin MIC at 80 ug/ml incubated for 24 to 48 hrs by broth microdilution method
[14] = target: T1, MexXY/OprM (Pseudomonas aeruginosa (strain ATCC 15692 / DSM 22644 / CIP 104116 / JCM14847 / LMG 12228 / 1C / PRS 101 / PAO1)); assay: Inhibition of MexXY/OPRM in Pseudomonas aeruginosa C54 assessed as reduction in bacterial resistance to tobramycin by measuring tobramycin MIC at 80 ug/ml incubated for 24 to 48 hrs by broth microdilution method (reference value: 32 ug/ml)
[15] = target: T1, MexXY/OprM (Pseudomonas aeruginosa (strain ATCC 15692 / DSM 22644 / CIP 104116 / JCM14847 / LMG 12228 / 1C / PRS 101 / PAO1)); assay: Inhibition of MexXY/OPRM in Pseudomonas aeruginosa C51 assessed as reduction in bacterial resistance to tobramycin by measuring tobramycin MIC at 80 ug/ml incubated for 24 to 48 hrs by broth microdilution method (reference value: 0.125 ug/ml)
[16] = target: T1, MexXY/OprM (Pseudomonas aeruginosa (strain ATCC 15692 / DSM 22644 / CIP 104116 / JCM14847 / LMG 12228 / 1C / PRS 101 / PAO1)); assay: Inhibition of MexXY/OPRM in Pseudomonas aeruginosa C76 assessed as reduction in bacterial resistance to tobramycin by measuring tobramycin MIC at 80 ug/ml incubated for 24 to 48 hrs by broth microdilution method (reference value: 32 ug/ml)
[17] = target: T1, MexXY/OprM (Pseudomonas aeruginosa (strain ATCC 15692 / DSM 22644 / CIP 104116 / JCM14847 / LMG 12228 / 1C / PRS 101 / PAO1)); assay: Inhibition of MexXY/OPRM in Pseudomonas aeruginosa C59 assessed as reduction in bacterial resistance to tobramycin by measuring tobramycin MIC at 80 ug/ml incubated for 24 to 48 hrs by broth microdilution method (reference value: 64 ug/ml)
[18] = target: T1, MexXY/OprM (Pseudomonas aeruginosa (strain ATCC 15692 / DSM 22644 / CIP 104116 / JCM14847 / LMG 12228 / 1C / PRS 101 / PAO1)); assay: Inhibition of MexXY/OPRM in Pseudomonas aeruginosa C95 assessed as reduction in bacterial resistance to tobramycin by measuring log reduction in colony forming unit at 80 ug/ml in presence of 1XMIC to 2XMIC tobramycin measured after 24 hrs by Time-kill curve analysis
[19] = target: T1, MexXY/OprM (Pseudomonas aeruginosa (strain ATCC 15692 / DSM 22644 / CIP 104116 / JCM14847 / LMG 12228 / 1C / PRS 101 / PAO1)); assay: Inhibition of MexXY/OPRM in Pseudomonas aeruginosa C30 assessed as reduction in bacterial resistance to tobramycin by measuring tobramycin MIC at 80 ug/ml incubated for 24 to 48 hrs by broth microdilution method (reference value: 8 ug/ml)
[20] = target: T1, MexXY/OprM (Pseudomonas aeruginosa (strain ATCC 15692 / DSM 22644 / CIP 104116 / JCM14847 / LMG 12228 / 1C / PRS 101 / PAO1)); assay: Inhibition of MexXY/OPRM in Pseudomonas aeruginosa C95 assessed as reduction in bacterial resistance to tobramycin by measuring tobramycin MIC at 80 ug/ml incubated for 24 to 48 hrs by broth microdilution method (reference value: 32 ug/ml); procedure, shortened: as §1
[21] = target: T1, MexXY/OprM (Pseudomonas aeruginosa (strain ATCC 15692 / DSM 22644 / CIP 104116 / JCM14847 / LMG 12228 / 1C / PRS 101 / PAO1)); assay: Inhibition of MexXY/OPRM in Pseudomonas aeruginosa C95 assessed as reduction in bacterial resistance to tobramycin by measuring increase in tobramycin-mediated bactericidal activity at 80 ug/ml in presence of 0.5XMIC tobramycin measured after 4 hrs by Time-kill curve analysis
[22] = target: T1, MexXY/OprM (Pseudomonas aeruginosa (strain ATCC 15692 / DSM 22644 / CIP 104116 / JCM14847 / LMG 12228 / 1C / PRS 101 / PAO1)); assay: Inhibition of MexXY/OPRM in Pseudomonas aeruginosa C73 assessed as reduction in bacterial resistance to tobramycin by measuring tobramycin MIC at 80 ug/ml incubated for 24 to 48 hrs by broth microdilution method (reference value: 128 ug/ml)

## COc1ccc2cc3[n+](cc2c1OC)CCc1cc2c(cc1-3)OCO2 [BERBERINE]
[1]
  MIC: 8 µg/mL
[2]
  fold change (FC): > 2
[3]
  fold change (FC): > 2
[4]
  MIC: 1 µg/mL
[5]
  inhibition: inactive
[6]
  MIC: 8 µg/mL
[7]
  inhibition: inactive
[8]
  inhibition: inactive
[9]
  inhibition: inactive
[10]
  MIC: 32 µg/mL
[11]
  inhibition: inactive
[12]
  MIC: 64 µg/mL
[13]
  fold change (FC): > 2
[14]
  MIC: 16 µg/mL
[15]
  MIC: < 0.125 µg/mL
[16]
  MIC: 16 µg/mL
[17]
  MIC: 32 µg/mL
[18]
  Activity: 2 log10CFU
[19]
  MIC: 8 µg/mL
[20]
  MIC: 4 µg/mL
[21]
  inhibition: Active
[22]
  MIC: 64 µg/mL
